From ChEMBL document CHEMBL1148491, “Synthesis and pharmacological characterization of nicotinic acetylcholine receptor properties of (+)- and (-)-pyrido-[3,4-b]homotropanes” (J Med Chem, 2006)
Active and inactive are the calls of the source. The rule behind the calls is not given here.

Tests used:
Mus musculus [1] = organism: Mus musculus; experiment: Hypothermia in mouse; format: functional
How it was run: (§1)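 Rectal temperature in mice measured by thermistor probe inserted 24 mm, read just before and at several times after sc injection (saline vehicle). Readout is the before-after difference for each mouse; ambient temperature 21-24 °C.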

[2] = biological target: Neuronal acetylcholine receptor; alpha4/beta2 (Rattus norvegicus, UniProt P09483+P12390); experiment: Displacement of [3H]epibatidine from alpha-4-beta-2 nACHR in rat cerebral cortex; format: tissue-based
Chain of Neuronal acetylcholine receptor; alpha4/beta2 (Rattus norvegicus, UniProt P09483+P12390) (P09483 whole entry): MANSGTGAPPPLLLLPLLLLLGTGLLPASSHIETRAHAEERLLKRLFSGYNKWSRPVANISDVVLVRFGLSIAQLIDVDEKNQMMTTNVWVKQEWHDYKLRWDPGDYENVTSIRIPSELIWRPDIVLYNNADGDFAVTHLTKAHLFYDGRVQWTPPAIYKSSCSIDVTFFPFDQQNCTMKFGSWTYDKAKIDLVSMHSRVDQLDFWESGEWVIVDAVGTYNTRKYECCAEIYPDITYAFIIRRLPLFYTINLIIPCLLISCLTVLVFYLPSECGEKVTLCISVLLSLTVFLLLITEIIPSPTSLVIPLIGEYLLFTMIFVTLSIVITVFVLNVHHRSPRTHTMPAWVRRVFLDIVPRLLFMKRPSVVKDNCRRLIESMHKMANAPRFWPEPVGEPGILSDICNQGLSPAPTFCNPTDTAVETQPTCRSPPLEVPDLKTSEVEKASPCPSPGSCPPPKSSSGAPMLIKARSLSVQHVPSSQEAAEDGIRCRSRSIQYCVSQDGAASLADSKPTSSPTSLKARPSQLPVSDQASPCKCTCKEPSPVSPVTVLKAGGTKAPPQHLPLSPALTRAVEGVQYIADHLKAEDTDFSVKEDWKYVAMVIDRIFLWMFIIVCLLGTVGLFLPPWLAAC
Chain of Neuronal acetylcholine receptor; alpha4/beta2 (Rattus norvegicus, UniProt P09483+P12390) (P12390 whole entry): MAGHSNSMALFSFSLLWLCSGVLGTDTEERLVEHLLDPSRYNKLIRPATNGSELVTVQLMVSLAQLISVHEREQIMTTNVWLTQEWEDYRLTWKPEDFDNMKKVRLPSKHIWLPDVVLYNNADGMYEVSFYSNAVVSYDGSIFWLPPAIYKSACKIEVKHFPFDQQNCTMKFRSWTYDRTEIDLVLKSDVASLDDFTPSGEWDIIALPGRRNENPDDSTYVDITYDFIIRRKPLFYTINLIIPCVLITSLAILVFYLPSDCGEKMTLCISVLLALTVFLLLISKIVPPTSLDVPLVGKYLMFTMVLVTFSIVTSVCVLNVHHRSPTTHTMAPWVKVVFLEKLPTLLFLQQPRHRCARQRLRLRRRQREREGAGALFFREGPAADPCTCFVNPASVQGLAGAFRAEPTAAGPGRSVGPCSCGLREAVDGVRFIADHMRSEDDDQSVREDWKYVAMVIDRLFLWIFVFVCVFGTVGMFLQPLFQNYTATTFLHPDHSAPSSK

Mus musculus [3] = experiment: Antinociceptive activity in mouse by tail flick assay at 10 mg/kg; format: functional
How it was run: (§2)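 Mouse tail-flick: tail exposed to a heat lamp and flick latency recorded. A control latency (2-4 s) was taken before treatment and a test latency after drug. Response given as %MPE = (test - control)/(maximum - control) × 100. ED50 with 95% confidence limits from unweighted least-squares linear regression.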

Mus musculus [4] = experiment: Antinociceptive activity in mouse by hot plate assay at 10 mg/kg, sc after 5 mins; format: functional; details: route subcutaneous
How it was run: (§3)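 Mouse hot-plate at 55.0 °C in a 10-cm glass cylinder. Two control latencies were taken ≥10 min apart (normal 8-12 s), scored by jumping or paw licking. Mice were tested 5 min after sc injection. Response given as %MPE = (test - control)/(maximum - control) × 100.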

Mus musculus [5] = organism: Mus musculus; experiment: Spontaneous activity in mouse; format: functional
How it was run: (§4)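 Mice placed in individual photocell activity cages 5 min after sc injection (0.9% saline vehicle). Photocell beam interruptions were counted over the next 10 min.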

Mus musculus [6] = organism: Mus musculus; experiment: Antagonist effect against nicotine-induced antinociceptive activity in mouse by tail flick assay; format: functional
Mus musculus [7] = organism: Mus musculus; experiment: Antagonist effect on nicotine-induced antinociceptive activity in mouse by hot plate assay; format: functional
Rattus norvegicus [8] = experiment: Agonist activity on nicotine discrimination in rat at 3 mg/kg by lever press assay; format: functional
How it was run: (§5)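 Substitution tests were 15-min sessions starting 10 min after sc injection, with either lever reinforced. A rat was tested only if it made ≥80% injection-appropriate responses on the prior training day. Readouts: % nicotine-lever responding and response rate.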

Rattus norvegicus [9] = experiment: Antagonist activity on nicotine discrimination in rat at 3 mg/kg by lever press assay; format: functional; design: scale not given: the % may be the effect or the level left
How it was run: (§6)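 Pretreatment with the test dose sc was followed 10 min later by 0.4 mg/kg (-)-nicotine, then a 15-min test session. Readouts: % nicotine-lever responding and response rate.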

Mus musculus [10] = experiment: Antinociceptive activity in mouse by tail flick assay at 1 mg/kg; format: functional; how it was run: as §2
Mus musculus [11] = experiment: Antagonist effect on nicotine-induced antinociceptive activity in mouse by tail flick assay at […]; format: functional; design: scale not given: the % may be the effect or the level left
Mus musculus [12] = experiment: Antinociceptive activity in mouse by hot plate assay at 1 mg/kg, sc after 5 mins; format: functional; details: route subcutaneous; how it was run: as §3
Mus musculus [13] = experiment: Antagonist effect on nicotine-induced antinociceptive activity in mouse by hot plate assay at […]; format: functional; design: scale not given: the % may be the effect or the level left
Mus musculus [14] = experiment: Antagonist effect on nicotine-induced hypothermia in mouse at […]; format: functional; design: scale not given: the % may be the effect or the level left
[15] = biological target: T1, Neuronal acetylcholine receptor; alpha4/beta2 (Homo sapiens, UniProt P17787+P43681); experiment: Intrinsic activity at human alpha-4-beta-2 nACHR in SH-EP1 cells relative to ACh; format: functional, cell-based
T1 sequence (P17787 whole entry): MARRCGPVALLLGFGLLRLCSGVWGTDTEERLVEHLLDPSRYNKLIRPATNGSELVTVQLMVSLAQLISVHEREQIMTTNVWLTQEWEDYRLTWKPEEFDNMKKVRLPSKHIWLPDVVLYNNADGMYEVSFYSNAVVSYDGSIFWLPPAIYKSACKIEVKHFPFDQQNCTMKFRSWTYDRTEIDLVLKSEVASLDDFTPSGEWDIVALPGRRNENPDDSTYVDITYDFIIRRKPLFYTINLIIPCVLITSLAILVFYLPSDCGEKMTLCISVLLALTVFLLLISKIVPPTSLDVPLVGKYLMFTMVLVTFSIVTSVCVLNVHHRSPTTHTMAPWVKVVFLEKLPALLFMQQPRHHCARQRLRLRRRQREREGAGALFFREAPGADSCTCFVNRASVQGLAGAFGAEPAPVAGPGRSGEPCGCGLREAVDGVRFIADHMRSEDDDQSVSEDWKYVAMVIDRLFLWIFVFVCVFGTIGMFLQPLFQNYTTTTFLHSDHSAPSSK
T1 sequence (P43681 whole entry): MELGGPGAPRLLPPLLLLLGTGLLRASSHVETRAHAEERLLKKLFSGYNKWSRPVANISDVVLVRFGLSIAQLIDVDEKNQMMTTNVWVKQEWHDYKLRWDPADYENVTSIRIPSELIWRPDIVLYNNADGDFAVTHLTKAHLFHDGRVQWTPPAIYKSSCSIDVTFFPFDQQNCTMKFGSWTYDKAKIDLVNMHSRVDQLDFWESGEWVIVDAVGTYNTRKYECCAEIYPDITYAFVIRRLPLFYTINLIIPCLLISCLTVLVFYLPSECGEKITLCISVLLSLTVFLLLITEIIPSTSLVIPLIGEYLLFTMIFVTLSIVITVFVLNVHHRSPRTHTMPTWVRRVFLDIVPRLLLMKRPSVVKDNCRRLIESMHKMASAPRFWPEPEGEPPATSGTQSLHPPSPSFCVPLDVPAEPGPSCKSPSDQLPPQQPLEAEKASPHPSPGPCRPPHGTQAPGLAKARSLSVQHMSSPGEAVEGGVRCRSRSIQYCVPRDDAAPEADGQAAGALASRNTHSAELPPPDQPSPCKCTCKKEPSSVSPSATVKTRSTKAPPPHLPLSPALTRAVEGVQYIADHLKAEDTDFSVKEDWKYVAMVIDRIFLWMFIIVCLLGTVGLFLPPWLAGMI

Rattus norvegicus [16] = experiment: Agonist activity on nicotine discrimination in rat at 0.56 mg/kg by lever press assay; format: functional; how it was run: as §5
Rattus norvegicus [17] = experiment: Antagonist activity on nicotine discrimination in rat at 0.3 mg/kg by lever press assay; format: functional; design: scale not given: the % may be the effect or the level left; how it was run: as §6
[18] = biological target: T1, Neuronal acetylcholine receptor; alpha4/beta2; experiment: Agonist activity at human alpha-4-beta-2 nACHR in SH-EP1 cells by patch-clamp assay at 10 uM; format: functional, cell-based
[19] = biological target: T1, Neuronal acetylcholine receptor; alpha4/beta2; experiment: Antagonist activity at human alpha-4-beta-2 nACHR in SH-EP1 cells by patch-clamp assay at 10 uM; format: functional, cell-based; design: scale not given: the % may be the effect or the level left
[20] = biological target: T2, Neuronal acetylcholine receptor; alpha3/beta4 (Rattus norvegicus) (UniProt P04757+P12392); experiment: Agonist activity at rat alpha3beta4 nACHR in HEK293 cells by patch-clamp assay at 10 uM; format: functional, cell-based
[21] = biological target: T2, Neuronal acetylcholine receptor; alpha3/beta4 (Rattus norvegicus); experiment: Antagonist activity at rat alpha-3-beta-4 nACHR in HEK293 cells by patch-clamp assay at 10 uM; format: functional, cell-based; design: scale not given: the % may be the effect or the level left
[22] = biological target: Neuronal acetylcholine receptor subunit alpha-7 (Homo sapiens) (UniProt P36544); experiment: Displacement of [125I]iodoMLA from alpha-7 nACHR at 10 uM; details: Rattus norvegicus
Chain of Neuronal acetylcholine receptor subunit alpha-7 (Homo sapiens) (P36544 whole entry): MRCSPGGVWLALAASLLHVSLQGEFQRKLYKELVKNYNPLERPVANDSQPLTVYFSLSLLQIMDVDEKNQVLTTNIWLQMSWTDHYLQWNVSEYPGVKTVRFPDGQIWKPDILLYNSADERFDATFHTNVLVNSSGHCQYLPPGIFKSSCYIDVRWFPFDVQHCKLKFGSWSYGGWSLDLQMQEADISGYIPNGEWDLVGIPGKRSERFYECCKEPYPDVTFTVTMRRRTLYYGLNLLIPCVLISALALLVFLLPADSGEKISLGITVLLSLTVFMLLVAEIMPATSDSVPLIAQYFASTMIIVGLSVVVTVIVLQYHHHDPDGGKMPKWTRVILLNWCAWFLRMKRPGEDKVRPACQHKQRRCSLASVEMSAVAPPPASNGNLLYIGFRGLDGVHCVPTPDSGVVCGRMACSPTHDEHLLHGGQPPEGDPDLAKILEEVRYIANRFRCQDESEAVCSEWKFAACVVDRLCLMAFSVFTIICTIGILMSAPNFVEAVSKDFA

[23] = biological target: T1, Neuronal acetylcholine receptor; alpha4/beta2; experiment: Activity at human alpha-4-beta-2 nACHR assessed as inhibition of ACh-induced current in SH-EP1 cells at 40 uM; format: functional, cell-based; design: scale not given: the % may be the effect or the level left
Mus musculus [24] = experiment: Antinociceptive activity in mouse by tail flick assay at 10 ug administered intrathecally; format: functional, organism-based
How it was run: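 Tail-flick latency to a heat lamp in mice after intrathecal injection of 10 µg/mouse.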

Mus musculus [25] = experiment: Spontaneous activity in mouse at 5 mg/kg; format: functional; how it was run: as §4
Mus musculus [26] = experiment: Hypothermia in mouse at 5 mg/kg; format: functional, organism-based; design: dose 5 mg/kg; how it was run: as §1
Mus musculus [27] = organism: Mus musculus; experiment: Antinociceptive activity in mouse by tail flick assay
Mus musculus [28] = experiment: Antinociceptive activity in sc dosed mouse by hot plate assay after 5 mins

c1cc2c(cn1)C1CCC(CC2)N1 (racemic)
ED50 (Mus musculus [1]; Mus musculus, read-out: ED50): 1600 µg/kg | Ki [2]: 6.1 nM | Activity (Mus musculus [3]): 12% | Activity (Mus musculus [4]): 2% | ED50 (Mus musculus [5]; Mus musculus, read-out: ED50): 2600 µg/kg | AD50 (Mus musculus [6]): 5 µg/kg | AD50 (Mus musculus [7]): 1000 µg/kg | Activity (Rattus norvegicus [8]): 17% | Activity (Rattus norvegicus [9]): 84%

c1cc2c(cn1)C1CCC(CC2)N1 (single isomer, unassigned; (+)) [listing 1 of 2 here]
ED50 (Mus musculus [1]): 2900 µg/kg | Ki [2]: 1.29 nM | Activity (Mus musculus [10]): 8% | Activity (Mus musculus [11]): 0% | Activity (Mus musculus [12]): 8% | Activity (Mus musculus [13]): 5% | Activity (Mus musculus [14]): 0% | ED50 (Mus musculus [5]): 2000 µg/kg | EC50 [15]: 5500 nM | Activity (Rattus norvegicus [16]): 44.5% | Activity (Rattus norvegicus [17]): 96%

c1cc2c(cn1)C1CCC(CC2)N1 (single isomer, unassigned; (+)) [listing 2 of 2 here]
Activity [18]: 28% | Activity [19]: 117% | Activity [20]: 13% | Activity [21]: 101% | inhibition [22]: < 50% | Activity [15]: 17% | Activity [23]: 10% | Activity (Mus musculus [24]): inactive

c1cc2c(cn1)C1CCC(CC2)N1 (single isomer, unassigned; (-)) [listing 1 of 2 here]
Ki [2]: 350 nM | Activity (Mus musculus [10]): 2% | Activity (Mus musculus [12]): 2% | Activity (Mus musculus [25]): 10% | AD50 (Mus musculus [6]): 0.07 µg/kg | AD50 (Mus musculus [7]): 0.8 µg/kg | Activity (Rattus norvegicus [8]): 23.8%

c1cc2c(cn1)C1CCC(CC2)N1 (single isomer, unassigned; (-)) [listing 2 of 2 here]
Activity (Mus musculus [26]): Active | Activity [18]: 0% | Activity [19]: 89% | Activity [20]: 0.9% | Activity [21]: 93% | inhibition [22]: 50% | Activity (Mus musculus [24]): inactive

Clc1ccc([C@@H]2C[C@H]3CC[C@@H]2N3)cn1 [(+)-EPIBATIDINE]
ED50 (Mus musculus [1]; Mus musculus, read-out: ED50): 4 µg/kg | ED50 (Mus musculus [27]): 0.6 µg/kg | ED50 (Mus musculus [28]): 4 µg/kg | ED50 (Mus musculus [5]; Mus musculus, read-out: ED50): 1 µg/kg

Clc1ccc([C@H]2C[C@@H]3CC[C@H]2N3)cn1 [(-)-EPIBATIDINE]
ED50 (Mus musculus [1]; Mus musculus, read-out: ED50): 4 µg/kg | ED50 (Mus musculus [27]): 6 µg/kg | ED50 (Mus musculus [28]): 4 µg/kg | ED50 (Mus musculus [5]; Mus musculus, read-out: ED50): 1 µg/kg

CN1CCC[C@H]1c1cccnc1 [NICOTINE]
ED50 (Mus musculus [1]; Mus musculus, read-out: ED50): 1000 µg/kg | ED50 (Mus musculus [27]): 1300 µg/kg | ED50 (Mus musculus [28]): 650 µg/kg | ED50 (Mus musculus [5]; Mus musculus, read-out: ED50): 500 µg/kg

CN1CCC[C@@H]1c1cccnc1 [R-NICOTINE]
ED50 (Mus musculus [1]; Mus musculus, read-out: ED50): 7600 µg/kg | ED50 (Mus musculus [27]): 8000 µg/kg | ED50 (Mus musculus [28]): 3900 µg/kg | ED50 (Mus musculus [5]; Mus musculus, read-out: ED50): 2900 µg/kg
